The IC50 is the concentration that gives 50% inhibition.

Structures are written as SMILES. Activity calls are given as the source filed them. The rule behind the calls is not given here.

For series [1], the system named is MKN-45. The series is described as follows: Inhibition of KDM4 in human MKN-45 cells assessed as increase in H3K9me2 accumulation at 0.5 to 20 uM measured after 5 days by Western blot analysis. The settings on record: dose 0.5-20 µM, time 5.0 day. It is filed as cell-based. The gist of the method: (§1)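 MKN45 cells were treated for 5 days and lysed in RIPA buffer. About 30 µg protein was run on 10% SDS-PAGE and transferred to 0.2 µm nitrocellulose, then blocked with 5% milk in PBS for 2 h. Blots were probed for histone methylation marks with histone 3 as loading control and detected by ECL.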
In general terms: In western blotting, separated proteins are transferred to a membrane and probed.

Series [2] concerns the target T1, Lysine-specific demethylase 5B (Homo sapiens, UniProt Q9UGL1). The series is described as follows: Inhibition of KDM5B in human MKN-45 cells assessed as increase in H3K4me2 accumulation at 0.5 to 20 uM measured after 5 days by Western blot analysis. It is filed as cell-based. To be noted: dose 0.5-20 µM, time 5.0 day. The gist of the method:
as §1

For series [3], the target named is T1, Lysine-specific demethylase 5B. Put plainly: Inhibition of KDM5B in human MKN-45 cells assessed as increase in H3K4me3 accumulation at 0.5 to 20 uM measured after 5 days by Western blot analysis. Type of series: cell-based. The settings on record: dose 0.5-20 µM, time 5.0 day. Summed up: as §1
Series [4] has the same target. The series is described as follows: Inhibition of recombinant human N-terminal FLAG-tagged KDM5B expressed in Sf9 insect cells using biotin-H3K4me as substrate by ALPHA. Summed up:
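ALPHA demethylase assay. Recombinant KDM5B (4 nM) was preincubated with compound, then biotin-H3K4me3 peptide (64 nM) was added. Buffer: 10 μM α-KG, 100 μM ascorbate, 50 μM (NH4)2Fe(SO4)2, 50 mM HEPES pH 7.5, 0.01% Tween 20, 0.1% BSA. Read-out used streptavidin donor and H3K4me1-2 antibody acceptor beads. Data were normalized to blank control and IC50 fitted.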

Series [5] has as its system MKN-45. Put plainly: Inhibition of KDM6 in human MKN-45 cells assessed as increase in H3K27me2 accumulation at 0.5 to 20 uM measured after 5 days by Western blot analysis. Type of series: cell-based. The settings on record: dose 0.5-20 µM, time 5.0 day. The gist of the method: as §1
Series [6] addresses T2, Lysine-specific demethylase 6B (Homo sapiens, UniProt O15054). The series is described as follows: Inhibition of KDM6B (unknown origin) at 1 uM relative to control.
Series [7] concerns MKN-45. The series is described as follows: Antiproliferative activity against human MKN-45 cells assessed as reduction in cell proliferation measured after 6 days by MTS assay. It is filed as functional, cell-based. To be noted: MKN-45, 144 h. The gist of the method:
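MKN45 cells were seeded at 3×10^3 cells per well and treated for 4 or 6 days, as indicated. Proliferation was read by MTS assay and IC50 derived. Three independent experiments, mean ± SD.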

In series [8] the target is T3, Lysine-specific demethylase 5C (Homo sapiens, UniProt P41229). Put plainly: Inhibition of KDM5C (unknown origin) at 0.01 uM relative to control.
The target in series [9] is T3, Lysine-specific demethylase 5C. The series is described as follows: Inhibition of KDM5C (unknown origin).
Series [10] has as its target T1, Lysine-specific demethylase 5B. The series is described as follows: Inhibition of KDM5B in human MKN-45 cells assessed as increase in H3K4me2 accumulation measured after 5 days by Hoechst 33342 staining based immunofluorescence assay. Type of series: cell-based. To be noted: time 5.0 day. The gist of the method:
(§2)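 MKN45 cells were seeded and left 24 h, then treated for 5 days. Cells were fixed in 4% paraformaldehyde, permeabilised with 0.1% Triton X-100 for 20 min and blocked with 5% BSA for 1 h. H3K4me2 or H3K4me3 primary antibody was applied at 4°C overnight, followed by Alexa Fluor 488 secondary and Hoechst 33342 (5 µg/mL) nuclear stain. Signal was quantified by high content imaging; three independent experiments.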

The test system of series [11] is MKN-45. Put plainly: Inhibition of KDM4 in human MKN-45 cells assessed as increase in H3K9me3 accumulation at 0.5 to 20 uM measured after 5 days by Western blot analysis. Type of series: cell-based. To be noted: dose 0.5-20 µM, time 5.0 day. Summed up: as §1
A short description of series [12]: Cytotoxicity against human GES1 cells assessed as reduction in cell proliferation at 100 uM by MTS assay relative to control. To be noted: read-out: Activity. Type of series: cell-based. The gist of the method:
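Normal human gastric epithelial GES-1 cells, seeded at 3×10^3 cells per well and exposed to 100 μM. Antiproliferation rate was read by MTS assay.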
In general terms: Formazan colour is commonly taken as a measure of viable cells.

The target of series [13] is T1, Lysine-specific demethylase 5B. The series is described as follows: Inhibition of KDM5B in human MKN-45 cells assessed as increase in H3K4me3 accumulation measured after 5 days by Hoechst 33342 staining based immunofluorescence assay. Type of series: cell-based. The settings on record: time 5.0 day. Summed up:
as §2

The target of series [14] is T4, Lysine-specific demethylase 5A (Homo sapiens, UniProt P29375). Put plainly: Inhibition of KDM5A (unknown origin) at 0.01 uM relative to control.
Series [15] has as its system MKN-45. Put plainly: Inhibition of colony formation in human MKN-45 cells measured after 10 days by crystal violet staining based microscopic analysis. Type of series: functional, cell-based. To be noted: time 10.0 day. Summed up:
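1000 MKN45 cells were seeded in 6-well plates and treated. The medium was then replaced and cells were cultured another 10 days. Colonies were fixed with cold methanol, stained with crystal violet and photographed under a microscope.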

Series [16] deals with T4, Lysine-specific demethylase 5A. The series is described as follows: Inhibition of KDM5A (unknown origin) at 0.25 uM relative to control.
The subject of series [17] is MKN-45. The series is described as follows: Antimigratory activity in human MKN-45 cells measured after 24 hrs by transwell assay. It is filed as functional, cell-based.
Series [18] has as its target T5, Lysine-specific demethylase 4C (Homo sapiens) (UniProt Q9H3R0).
T5 sequence (whole entry): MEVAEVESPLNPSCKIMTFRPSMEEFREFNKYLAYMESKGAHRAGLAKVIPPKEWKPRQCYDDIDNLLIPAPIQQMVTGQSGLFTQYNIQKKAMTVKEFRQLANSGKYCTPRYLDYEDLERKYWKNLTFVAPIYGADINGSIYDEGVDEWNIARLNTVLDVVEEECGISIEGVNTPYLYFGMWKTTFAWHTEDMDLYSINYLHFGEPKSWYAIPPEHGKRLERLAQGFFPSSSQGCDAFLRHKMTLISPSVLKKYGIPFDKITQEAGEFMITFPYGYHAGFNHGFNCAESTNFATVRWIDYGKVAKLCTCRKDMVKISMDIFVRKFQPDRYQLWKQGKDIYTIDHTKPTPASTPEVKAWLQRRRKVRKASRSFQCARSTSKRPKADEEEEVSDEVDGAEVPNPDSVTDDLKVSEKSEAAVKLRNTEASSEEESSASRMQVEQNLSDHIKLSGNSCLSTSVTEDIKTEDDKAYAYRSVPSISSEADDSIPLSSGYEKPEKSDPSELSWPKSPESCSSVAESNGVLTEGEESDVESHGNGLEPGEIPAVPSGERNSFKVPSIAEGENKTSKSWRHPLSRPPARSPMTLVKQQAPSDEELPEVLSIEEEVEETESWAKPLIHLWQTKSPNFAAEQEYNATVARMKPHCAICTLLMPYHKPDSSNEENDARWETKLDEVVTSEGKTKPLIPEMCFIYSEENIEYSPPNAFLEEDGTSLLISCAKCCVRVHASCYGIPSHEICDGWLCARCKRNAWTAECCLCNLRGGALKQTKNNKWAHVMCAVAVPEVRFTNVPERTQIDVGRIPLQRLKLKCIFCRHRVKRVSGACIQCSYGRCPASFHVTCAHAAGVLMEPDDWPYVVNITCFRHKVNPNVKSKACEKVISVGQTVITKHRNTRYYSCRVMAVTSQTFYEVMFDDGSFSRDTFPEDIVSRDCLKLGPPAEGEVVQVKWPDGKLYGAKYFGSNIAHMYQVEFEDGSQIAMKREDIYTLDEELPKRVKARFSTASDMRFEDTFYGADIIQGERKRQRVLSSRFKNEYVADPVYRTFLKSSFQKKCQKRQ
Put plainly: Inhibition of KDM4C (unknown origin) at 1 uM relative to control.

In series [19] the target is T2, Lysine-specific demethylase 6B. The series is described as follows: Inhibition of KDM6B (unknown origin) at 0.01 uM relative to control.

T1 sequence (Q9UGL1 whole entry): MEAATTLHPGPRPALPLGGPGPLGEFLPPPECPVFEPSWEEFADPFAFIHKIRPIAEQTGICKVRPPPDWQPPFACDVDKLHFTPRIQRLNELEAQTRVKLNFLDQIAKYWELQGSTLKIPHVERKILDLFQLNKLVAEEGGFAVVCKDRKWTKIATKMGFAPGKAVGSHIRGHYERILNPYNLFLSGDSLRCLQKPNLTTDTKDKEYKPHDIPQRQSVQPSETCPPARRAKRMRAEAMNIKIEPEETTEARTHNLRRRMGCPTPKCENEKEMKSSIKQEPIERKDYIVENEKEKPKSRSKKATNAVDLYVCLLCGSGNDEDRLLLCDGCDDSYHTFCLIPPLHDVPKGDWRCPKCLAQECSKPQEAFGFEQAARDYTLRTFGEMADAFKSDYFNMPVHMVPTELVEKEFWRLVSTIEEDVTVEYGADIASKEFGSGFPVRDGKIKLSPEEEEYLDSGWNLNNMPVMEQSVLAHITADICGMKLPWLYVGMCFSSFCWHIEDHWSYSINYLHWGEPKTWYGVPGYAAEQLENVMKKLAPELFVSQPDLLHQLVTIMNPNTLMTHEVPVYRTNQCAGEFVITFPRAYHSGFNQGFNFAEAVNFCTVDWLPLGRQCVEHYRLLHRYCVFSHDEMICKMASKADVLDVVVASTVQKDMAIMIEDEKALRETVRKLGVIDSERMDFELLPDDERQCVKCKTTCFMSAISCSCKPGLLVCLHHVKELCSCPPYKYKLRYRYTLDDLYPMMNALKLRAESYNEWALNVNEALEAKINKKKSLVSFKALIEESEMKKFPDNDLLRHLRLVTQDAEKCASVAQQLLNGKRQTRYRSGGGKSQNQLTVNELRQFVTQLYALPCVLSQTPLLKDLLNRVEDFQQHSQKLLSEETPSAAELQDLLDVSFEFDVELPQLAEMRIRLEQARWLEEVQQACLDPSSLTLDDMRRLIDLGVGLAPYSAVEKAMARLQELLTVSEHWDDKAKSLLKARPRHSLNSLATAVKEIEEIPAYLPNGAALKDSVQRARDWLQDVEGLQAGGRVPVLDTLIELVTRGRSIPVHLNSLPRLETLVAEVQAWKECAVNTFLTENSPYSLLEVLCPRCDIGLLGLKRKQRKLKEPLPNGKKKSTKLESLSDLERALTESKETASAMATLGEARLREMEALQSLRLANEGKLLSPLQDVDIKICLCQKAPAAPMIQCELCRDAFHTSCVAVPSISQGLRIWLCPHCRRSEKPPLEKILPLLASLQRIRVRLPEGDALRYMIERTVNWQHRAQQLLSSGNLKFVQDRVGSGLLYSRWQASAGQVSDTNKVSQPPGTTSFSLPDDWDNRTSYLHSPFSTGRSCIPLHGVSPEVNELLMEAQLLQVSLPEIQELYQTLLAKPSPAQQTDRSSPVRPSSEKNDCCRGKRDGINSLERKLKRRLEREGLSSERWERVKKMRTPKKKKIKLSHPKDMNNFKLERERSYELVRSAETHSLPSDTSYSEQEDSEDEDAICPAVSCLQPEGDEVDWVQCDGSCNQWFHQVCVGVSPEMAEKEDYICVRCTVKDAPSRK
T2 sequence (O15054 whole entry): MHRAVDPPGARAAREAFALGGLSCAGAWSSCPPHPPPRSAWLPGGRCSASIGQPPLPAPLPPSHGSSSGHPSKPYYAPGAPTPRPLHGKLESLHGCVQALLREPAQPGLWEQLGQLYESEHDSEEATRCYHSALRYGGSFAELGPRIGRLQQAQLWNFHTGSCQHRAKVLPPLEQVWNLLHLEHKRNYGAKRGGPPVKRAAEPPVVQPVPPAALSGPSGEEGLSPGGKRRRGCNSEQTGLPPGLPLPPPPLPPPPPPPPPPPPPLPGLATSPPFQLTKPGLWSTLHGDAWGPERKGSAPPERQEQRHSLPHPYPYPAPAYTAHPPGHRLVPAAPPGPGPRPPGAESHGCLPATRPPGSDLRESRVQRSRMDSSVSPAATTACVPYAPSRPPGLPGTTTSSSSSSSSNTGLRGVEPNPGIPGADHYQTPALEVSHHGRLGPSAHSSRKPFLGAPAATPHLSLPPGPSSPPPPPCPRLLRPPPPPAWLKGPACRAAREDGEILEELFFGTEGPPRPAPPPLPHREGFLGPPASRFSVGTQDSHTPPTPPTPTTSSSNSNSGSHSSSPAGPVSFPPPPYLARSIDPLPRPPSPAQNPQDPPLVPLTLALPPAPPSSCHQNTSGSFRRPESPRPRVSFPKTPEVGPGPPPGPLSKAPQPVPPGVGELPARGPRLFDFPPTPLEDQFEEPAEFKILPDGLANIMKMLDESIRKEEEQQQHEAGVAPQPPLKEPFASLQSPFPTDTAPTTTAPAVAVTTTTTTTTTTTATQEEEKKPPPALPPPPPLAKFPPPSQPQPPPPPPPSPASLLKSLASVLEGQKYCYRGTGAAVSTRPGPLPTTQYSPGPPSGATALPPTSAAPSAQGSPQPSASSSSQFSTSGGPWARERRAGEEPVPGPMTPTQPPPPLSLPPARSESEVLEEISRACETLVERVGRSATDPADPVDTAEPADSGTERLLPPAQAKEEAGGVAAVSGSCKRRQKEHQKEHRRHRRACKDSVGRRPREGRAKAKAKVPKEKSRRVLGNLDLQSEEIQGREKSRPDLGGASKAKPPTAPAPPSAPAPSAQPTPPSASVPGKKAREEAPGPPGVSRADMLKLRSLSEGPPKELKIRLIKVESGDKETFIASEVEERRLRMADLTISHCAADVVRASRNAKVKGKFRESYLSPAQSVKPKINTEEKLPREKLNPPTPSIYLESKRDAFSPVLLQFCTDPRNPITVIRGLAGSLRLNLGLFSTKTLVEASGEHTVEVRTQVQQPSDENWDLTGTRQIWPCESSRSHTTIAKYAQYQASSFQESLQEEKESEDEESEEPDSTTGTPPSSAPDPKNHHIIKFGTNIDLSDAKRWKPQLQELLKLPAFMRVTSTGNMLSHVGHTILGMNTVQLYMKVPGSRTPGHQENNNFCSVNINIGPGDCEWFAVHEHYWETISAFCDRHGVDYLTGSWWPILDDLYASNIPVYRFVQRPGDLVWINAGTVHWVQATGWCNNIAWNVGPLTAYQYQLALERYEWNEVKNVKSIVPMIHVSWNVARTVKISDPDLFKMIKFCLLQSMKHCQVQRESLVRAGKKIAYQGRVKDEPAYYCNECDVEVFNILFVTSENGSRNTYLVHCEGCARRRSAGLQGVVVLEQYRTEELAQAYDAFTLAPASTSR
T4 sequence (P29375 whole entry): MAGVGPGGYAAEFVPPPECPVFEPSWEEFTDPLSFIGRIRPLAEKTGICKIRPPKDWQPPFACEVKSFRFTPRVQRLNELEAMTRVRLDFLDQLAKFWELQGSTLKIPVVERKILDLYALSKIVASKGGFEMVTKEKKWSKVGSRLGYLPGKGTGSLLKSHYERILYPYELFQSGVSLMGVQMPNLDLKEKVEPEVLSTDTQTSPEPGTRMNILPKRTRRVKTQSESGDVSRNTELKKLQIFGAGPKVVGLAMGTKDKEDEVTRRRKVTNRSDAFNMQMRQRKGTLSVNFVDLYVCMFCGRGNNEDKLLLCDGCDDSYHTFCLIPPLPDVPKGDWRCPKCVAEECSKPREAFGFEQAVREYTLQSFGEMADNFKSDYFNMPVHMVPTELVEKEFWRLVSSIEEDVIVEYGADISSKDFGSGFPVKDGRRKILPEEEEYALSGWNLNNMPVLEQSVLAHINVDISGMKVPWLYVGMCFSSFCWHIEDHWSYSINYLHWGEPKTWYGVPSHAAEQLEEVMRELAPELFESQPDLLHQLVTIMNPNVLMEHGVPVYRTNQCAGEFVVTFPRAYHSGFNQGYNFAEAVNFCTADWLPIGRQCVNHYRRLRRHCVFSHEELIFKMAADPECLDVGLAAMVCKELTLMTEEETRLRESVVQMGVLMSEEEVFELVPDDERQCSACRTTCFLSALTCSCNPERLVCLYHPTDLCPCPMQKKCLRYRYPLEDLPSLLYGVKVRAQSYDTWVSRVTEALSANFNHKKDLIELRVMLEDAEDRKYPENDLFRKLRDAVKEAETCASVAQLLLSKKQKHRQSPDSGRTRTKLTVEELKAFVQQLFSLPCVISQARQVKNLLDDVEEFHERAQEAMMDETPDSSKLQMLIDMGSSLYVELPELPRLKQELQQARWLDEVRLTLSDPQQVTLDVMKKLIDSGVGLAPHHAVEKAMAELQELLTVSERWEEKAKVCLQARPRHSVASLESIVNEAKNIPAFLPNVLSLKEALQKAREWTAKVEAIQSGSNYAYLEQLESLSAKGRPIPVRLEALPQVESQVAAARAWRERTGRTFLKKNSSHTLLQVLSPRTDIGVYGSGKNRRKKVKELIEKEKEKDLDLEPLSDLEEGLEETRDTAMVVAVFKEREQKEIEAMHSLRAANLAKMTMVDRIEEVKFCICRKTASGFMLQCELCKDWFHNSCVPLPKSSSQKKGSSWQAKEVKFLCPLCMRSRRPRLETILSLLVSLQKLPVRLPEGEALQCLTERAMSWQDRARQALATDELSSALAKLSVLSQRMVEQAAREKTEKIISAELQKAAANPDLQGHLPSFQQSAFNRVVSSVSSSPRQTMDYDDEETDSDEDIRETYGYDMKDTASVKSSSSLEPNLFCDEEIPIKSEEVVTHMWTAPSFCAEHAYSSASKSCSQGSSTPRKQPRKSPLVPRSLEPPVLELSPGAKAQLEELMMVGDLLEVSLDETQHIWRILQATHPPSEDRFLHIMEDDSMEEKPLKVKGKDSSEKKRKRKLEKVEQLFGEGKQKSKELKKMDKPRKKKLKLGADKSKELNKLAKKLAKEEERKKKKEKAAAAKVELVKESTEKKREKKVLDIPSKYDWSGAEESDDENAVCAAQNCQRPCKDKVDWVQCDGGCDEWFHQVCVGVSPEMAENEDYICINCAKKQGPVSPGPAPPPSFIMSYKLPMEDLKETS

Regarding `COc1ccc(-n2cc(C(=O)NCC(C)(C)N3CCOCC3)c(-c3ccccc3)n2)cc1`, the inhibition entry in the series with MKN-45 [1], in the series with MKN-45 [5] and with MKN-45 [11] was “inactive” throughout. For the same compound, the inhibition entry (in [2]; in series [3]; in the series with MKN-45 [15]) was “Active” throughout. Further, the values for the IC50 (in [4]; with MKN-45 [7]; in [9]) were 24.4 nM, 20600 nM and 24.8 nM, respectively. Moreover, the inhibition in series [6] was 19.6%; in series [8], 16.4%; in [10], “Dose-dependent effect”; in [13] it was “Dose-dependent effect”; in series [14], 20.1%; in series [16] it was 62.4%. In addition, the results for the inhibition in series [18] and in series [19] were 50.1% and 3.57%, respectively. Further, in series [12], the inhibition at 100 µM is less than 10%. In the series on MKN-45 [17], the Activity result is “Dose-dependent effect”.

Values taken from ChEMBL document CHEMBL4680221, “Discovery of pyrazole derivatives as cellular active inhibitors of histone lysine specific demethylase 5B (KDM5B/JARID1B)” (Eur J Med Chem, 2020).
